Results: ChEMBL document CHEMBL1681705, “Optimisation of ITK inhibitors through successive iterative design cycles” (Bioorg Med Chem Lett, 2011)

Columns and labels:
[1] = molecular target: Proto-oncogene tyrosine-protein kinase Src (Homo sapiens) (UniProt P12931); assay: Inhibition of c-SRC at 0.1 uM; values are per cent of control
[2] = molecular target: Serine/threonine-protein kinase PLK3 (Homo sapiens) (UniProt Q9H4B4); assay: Inhibition of Plk3 at 0.1 uM; values are per cent of control
[3] = molecular target: T1, cGMP-dependent protein kinase 1 (Homo sapiens) (UniProt Q13976); assay: Inhibition of PKG1beta at 0.1 uM; values are per cent of control
T1 sequence (whole entry): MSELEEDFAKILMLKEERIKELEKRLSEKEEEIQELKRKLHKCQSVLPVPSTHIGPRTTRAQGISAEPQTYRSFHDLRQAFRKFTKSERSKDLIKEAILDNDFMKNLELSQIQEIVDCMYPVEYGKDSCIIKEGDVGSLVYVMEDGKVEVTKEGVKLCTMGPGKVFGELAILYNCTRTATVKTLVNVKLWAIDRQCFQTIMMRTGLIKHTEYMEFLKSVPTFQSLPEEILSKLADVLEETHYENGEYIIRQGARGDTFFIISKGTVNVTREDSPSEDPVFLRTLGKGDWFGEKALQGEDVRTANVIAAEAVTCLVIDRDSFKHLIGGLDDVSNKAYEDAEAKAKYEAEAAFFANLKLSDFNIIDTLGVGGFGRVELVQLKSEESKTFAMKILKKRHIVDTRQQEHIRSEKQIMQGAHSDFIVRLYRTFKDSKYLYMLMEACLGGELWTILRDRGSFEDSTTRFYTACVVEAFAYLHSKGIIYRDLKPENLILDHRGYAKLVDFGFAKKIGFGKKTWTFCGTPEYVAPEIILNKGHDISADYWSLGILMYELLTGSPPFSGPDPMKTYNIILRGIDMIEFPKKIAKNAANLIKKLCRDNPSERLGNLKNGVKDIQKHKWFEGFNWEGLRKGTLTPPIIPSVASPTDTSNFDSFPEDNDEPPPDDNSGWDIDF

[4] = molecular target: Ephrin type-A receptor 5 (Homo sapiens) (UniProt P54756); assay: Inhibition of EphA5 at 1 uM; values are per cent of control
[5] = molecular target: Ephrin type-A receptor 2 (Homo sapiens) (UniProt P29317); assay: Inhibition of EphA2 at 1 uM; values are per cent of control
[6] = molecular target: RAF proto-oncogene serine/threonine-protein kinase (Homo sapiens) (UniProt P04049); assay: Inhibition of c-RAF at 0.1 uM; values are per cent of control
[7] = molecular target: Glycogen synthase kinase-3 beta (Homo sapiens) (UniProt P49841); assay: Inhibition of GSK3-beta at 0.1 uM; values are per cent of control
[8] = molecular target: Ephrin type-A receptor 7 (Homo sapiens) (UniProt Q15375); assay: Inhibition of EphA7 at 0.1 uM; values are per cent of control
[9] = molecular target: Serine/threonine-protein kinase pim-1 (Homo sapiens) (UniProt P11309); assay: Inhibition of Pim-1 at 1 uM; values are per cent of control
[10] = molecular target: Macrophage colony-stimulating factor 1 receptor (Homo sapiens) (UniProt P07333); assay: Inhibition of Fms at 0.1 uM; values are per cent of control
[11] = molecular target: Serine/threonine-protein kinase MARK1 (Homo sapiens) (UniProt Q9P0L2); assay: Inhibition of MARK1 at 1 uM; values are per cent of control
[12] = molecular target: Mitogen-activated protein kinase 1 (Homo sapiens) (UniProt P28482); assay: Inhibition of MAPK1 at 1 uM
How it was run: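 Single-point screen within a 108-kinase selectivity panel. Each kinase was tested with inhibitor at 0.1 and 1.0 micromolar, and activity was recorded as percent inhibition.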

[13] = molecular target: T2, Activin receptor type-1B (Homo sapiens) (UniProt P36896); assay: Inhibition of ALK4 at 1 uM; values are per cent of control
T2 sequence (whole entry): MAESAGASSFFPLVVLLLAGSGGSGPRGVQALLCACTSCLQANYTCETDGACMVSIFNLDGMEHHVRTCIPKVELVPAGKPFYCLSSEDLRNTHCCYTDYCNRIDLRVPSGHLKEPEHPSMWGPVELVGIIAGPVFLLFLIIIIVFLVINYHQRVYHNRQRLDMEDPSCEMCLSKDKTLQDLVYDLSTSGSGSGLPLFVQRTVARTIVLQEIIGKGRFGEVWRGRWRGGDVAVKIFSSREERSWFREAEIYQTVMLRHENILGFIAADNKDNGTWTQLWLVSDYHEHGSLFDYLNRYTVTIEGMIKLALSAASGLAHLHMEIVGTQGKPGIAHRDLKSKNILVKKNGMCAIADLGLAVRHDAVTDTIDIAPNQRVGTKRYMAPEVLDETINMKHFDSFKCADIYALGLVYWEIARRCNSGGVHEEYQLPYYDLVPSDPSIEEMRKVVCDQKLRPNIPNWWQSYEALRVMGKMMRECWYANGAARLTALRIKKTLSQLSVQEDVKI

[14] = molecular target: Vascular endothelial growth factor receptor 2 (Homo sapiens) (UniProt P35968); assay: Inhibition of KDR at 0.1 uM; values are per cent of control
Vascular endothelial growth factor receptor 2 (Homo sapiens), sequence (P35968 whole entry): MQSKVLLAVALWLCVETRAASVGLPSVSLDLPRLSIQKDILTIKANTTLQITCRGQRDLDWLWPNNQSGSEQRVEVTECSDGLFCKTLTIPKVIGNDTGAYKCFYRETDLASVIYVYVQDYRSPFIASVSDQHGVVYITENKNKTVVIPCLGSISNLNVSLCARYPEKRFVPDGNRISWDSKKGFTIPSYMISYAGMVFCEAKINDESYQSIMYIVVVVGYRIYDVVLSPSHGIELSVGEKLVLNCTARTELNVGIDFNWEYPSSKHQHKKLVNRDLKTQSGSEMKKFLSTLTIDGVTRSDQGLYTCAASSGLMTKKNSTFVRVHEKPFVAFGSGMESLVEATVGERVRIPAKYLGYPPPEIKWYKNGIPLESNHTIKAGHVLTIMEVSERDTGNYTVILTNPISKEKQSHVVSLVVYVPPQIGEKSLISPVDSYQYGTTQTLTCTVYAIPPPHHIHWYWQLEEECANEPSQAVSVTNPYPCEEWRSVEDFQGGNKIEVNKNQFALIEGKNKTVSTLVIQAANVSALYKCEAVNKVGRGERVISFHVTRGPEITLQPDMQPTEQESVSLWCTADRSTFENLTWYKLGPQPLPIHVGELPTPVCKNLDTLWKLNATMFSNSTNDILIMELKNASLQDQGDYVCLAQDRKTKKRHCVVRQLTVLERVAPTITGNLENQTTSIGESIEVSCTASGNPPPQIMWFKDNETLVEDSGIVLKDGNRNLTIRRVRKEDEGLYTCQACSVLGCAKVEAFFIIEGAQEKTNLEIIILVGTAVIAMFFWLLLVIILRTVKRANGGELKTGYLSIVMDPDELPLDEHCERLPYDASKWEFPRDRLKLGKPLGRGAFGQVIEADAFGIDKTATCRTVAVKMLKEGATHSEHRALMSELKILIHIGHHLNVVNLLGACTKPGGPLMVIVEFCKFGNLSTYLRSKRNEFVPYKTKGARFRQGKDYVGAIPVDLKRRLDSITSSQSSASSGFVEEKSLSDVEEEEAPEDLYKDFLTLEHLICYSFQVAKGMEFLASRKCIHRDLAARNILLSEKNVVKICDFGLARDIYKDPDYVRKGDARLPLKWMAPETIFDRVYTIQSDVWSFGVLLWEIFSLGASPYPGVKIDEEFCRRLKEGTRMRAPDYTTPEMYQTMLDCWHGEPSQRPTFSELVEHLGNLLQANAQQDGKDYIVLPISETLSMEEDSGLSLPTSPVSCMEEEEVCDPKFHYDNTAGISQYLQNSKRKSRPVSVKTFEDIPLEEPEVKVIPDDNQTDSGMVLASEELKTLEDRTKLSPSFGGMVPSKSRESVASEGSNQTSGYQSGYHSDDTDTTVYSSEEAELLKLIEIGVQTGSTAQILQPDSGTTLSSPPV

Ephrin type-A receptor 5 (Homo sapiens), sequence (P54756 whole entry): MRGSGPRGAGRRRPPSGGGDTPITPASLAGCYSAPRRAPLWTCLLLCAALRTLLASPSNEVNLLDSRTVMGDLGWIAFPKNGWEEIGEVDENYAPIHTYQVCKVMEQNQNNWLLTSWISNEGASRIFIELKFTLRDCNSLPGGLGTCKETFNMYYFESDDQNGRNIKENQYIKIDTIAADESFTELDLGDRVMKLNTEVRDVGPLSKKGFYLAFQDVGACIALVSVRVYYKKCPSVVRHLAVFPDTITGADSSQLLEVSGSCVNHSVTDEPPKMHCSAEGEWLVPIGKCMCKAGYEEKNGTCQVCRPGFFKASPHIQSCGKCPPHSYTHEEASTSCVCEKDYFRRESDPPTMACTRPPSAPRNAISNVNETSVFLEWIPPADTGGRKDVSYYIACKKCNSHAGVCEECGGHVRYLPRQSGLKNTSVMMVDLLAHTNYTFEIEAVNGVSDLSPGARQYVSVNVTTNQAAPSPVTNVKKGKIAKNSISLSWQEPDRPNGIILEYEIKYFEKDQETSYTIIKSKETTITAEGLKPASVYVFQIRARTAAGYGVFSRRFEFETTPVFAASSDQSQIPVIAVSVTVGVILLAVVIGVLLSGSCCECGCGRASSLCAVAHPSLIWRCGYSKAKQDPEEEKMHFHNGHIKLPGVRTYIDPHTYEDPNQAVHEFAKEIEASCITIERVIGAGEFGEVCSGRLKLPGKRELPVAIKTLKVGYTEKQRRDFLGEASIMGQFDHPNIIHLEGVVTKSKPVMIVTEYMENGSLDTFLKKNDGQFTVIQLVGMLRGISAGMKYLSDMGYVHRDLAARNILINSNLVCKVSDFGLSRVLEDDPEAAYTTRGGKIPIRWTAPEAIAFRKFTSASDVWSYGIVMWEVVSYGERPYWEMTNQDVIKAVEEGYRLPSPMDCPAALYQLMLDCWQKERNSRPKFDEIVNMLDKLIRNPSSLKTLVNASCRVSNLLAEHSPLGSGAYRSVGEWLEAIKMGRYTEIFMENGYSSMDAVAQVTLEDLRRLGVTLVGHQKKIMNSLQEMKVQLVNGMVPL
Glycogen synthase kinase-3 beta (Homo sapiens), sequence (P49841 whole entry, looked up): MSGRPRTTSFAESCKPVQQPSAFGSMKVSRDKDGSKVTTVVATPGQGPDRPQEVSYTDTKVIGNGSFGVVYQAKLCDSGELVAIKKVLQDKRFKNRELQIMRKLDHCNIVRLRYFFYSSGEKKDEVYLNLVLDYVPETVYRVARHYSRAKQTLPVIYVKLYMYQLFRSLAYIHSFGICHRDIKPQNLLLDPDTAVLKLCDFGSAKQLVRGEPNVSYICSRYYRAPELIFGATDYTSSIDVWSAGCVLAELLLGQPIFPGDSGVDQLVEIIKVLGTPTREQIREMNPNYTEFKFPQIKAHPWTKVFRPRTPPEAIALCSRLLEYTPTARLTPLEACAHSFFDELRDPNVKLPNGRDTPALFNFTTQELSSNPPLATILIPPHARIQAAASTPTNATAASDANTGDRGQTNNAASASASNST
Serine/threonine-protein kinase PLK3 (Homo sapiens), sequence (Q9H4B4 whole entry, looked up): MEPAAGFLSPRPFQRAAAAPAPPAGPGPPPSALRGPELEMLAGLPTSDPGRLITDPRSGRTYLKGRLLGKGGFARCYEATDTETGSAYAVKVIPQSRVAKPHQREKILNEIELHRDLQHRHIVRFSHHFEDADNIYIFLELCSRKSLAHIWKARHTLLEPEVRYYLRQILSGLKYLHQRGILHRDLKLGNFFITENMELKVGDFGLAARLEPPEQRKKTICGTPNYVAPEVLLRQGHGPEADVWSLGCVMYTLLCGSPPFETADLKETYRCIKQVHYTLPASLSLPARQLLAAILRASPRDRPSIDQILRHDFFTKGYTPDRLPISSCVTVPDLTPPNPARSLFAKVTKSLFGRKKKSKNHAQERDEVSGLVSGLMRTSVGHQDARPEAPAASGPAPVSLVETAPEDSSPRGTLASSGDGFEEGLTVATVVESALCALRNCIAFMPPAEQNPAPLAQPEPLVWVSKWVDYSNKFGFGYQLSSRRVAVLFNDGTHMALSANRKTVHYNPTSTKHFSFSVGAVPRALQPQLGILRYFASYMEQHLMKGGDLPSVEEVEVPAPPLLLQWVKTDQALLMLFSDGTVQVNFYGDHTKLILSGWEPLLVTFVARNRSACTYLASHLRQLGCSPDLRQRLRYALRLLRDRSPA
Ephrin type-A receptor 2 (Homo sapiens), sequence (P29317 whole entry): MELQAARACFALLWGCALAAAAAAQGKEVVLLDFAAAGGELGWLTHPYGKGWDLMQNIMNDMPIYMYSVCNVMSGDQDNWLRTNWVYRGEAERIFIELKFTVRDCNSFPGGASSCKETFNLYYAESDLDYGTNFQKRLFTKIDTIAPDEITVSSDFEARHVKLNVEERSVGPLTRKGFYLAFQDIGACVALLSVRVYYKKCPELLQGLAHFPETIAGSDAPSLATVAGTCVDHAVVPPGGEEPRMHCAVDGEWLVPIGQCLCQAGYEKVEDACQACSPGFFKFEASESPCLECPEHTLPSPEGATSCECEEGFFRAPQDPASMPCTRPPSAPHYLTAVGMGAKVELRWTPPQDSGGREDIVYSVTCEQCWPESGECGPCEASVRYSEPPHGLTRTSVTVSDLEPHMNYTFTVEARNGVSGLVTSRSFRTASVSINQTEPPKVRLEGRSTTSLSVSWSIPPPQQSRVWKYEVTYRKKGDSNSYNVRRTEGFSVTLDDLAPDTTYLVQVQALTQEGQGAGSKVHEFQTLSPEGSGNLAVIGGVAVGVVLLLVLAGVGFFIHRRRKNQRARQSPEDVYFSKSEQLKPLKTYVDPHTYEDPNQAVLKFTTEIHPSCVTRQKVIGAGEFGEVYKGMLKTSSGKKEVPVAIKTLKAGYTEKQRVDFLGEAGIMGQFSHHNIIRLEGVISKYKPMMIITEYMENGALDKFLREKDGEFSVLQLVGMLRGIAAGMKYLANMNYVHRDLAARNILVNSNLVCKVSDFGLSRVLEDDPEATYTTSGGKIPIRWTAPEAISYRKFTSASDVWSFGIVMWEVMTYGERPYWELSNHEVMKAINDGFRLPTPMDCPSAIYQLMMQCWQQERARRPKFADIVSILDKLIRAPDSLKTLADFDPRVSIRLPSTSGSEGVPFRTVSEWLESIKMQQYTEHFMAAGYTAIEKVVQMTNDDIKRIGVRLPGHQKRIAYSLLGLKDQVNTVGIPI
RAF proto-oncogene serine/threonine-protein kinase (Homo sapiens), sequence (P04049 whole entry): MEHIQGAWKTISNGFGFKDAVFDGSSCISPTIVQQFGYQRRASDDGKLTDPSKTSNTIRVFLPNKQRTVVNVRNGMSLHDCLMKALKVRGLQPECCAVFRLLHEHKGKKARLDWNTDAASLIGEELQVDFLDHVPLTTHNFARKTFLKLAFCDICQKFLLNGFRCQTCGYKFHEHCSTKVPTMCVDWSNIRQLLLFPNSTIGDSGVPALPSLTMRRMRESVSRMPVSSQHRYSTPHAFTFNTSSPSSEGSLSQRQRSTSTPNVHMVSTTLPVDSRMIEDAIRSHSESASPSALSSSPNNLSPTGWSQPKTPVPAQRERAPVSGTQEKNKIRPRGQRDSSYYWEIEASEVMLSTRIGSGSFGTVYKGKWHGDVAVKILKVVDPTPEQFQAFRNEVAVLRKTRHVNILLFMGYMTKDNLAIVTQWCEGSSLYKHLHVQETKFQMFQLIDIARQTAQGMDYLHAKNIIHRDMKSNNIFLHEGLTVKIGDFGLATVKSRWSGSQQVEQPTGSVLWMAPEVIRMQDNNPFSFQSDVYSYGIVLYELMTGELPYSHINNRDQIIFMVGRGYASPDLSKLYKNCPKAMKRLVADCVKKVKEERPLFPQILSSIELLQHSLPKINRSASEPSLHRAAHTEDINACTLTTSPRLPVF

SMILES	residual activity [1] [%]	residual activity [2] [%]	residual activity [3] [%]	residual activity [4] [%]	residual activity [5] [%]	residual activity [6] [%]	residual activity [7] [%]	residual activity [8] [%]	residual activity [9] [%]	residual activity [10] [%]	residual activity [11] [%]	inhibition [12] [%]	residual activity [13] [%]	residual activity [14] [%]
Cc1ccc2cc(-c3n[nH]c4ccc(NC5CCN(Cc6ccccc6)CC5)cc34)[nH]c2c1	31	103	83	22	7	101	97	75	93	60	21	84	103	45
Cc1ccc2cc(-c3n[nH]c4ccc(NC5CCNC5)cc34)[nH]c2c1 (stereo not drawn)	16	106	95	50	13	92	97	75	91	57	0	64	114	28
